CSN deneddyl inh: blocks human CSN-mediated cullin deneddylation. Q92905. Purified CSN, SCF-Nedd8-OG deneddylation, fluorescence polarization. inhibition, % at 12.5 µM. 0.38% of 360,000 active. AID 651999;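 active means pattern-corrected inhibition above about 35%, with an unprinted fluorescence ratio check between 0.5 and 1.5, limit read from the data, passing the limit was not always enough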;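 further: 0% = enzyme with substrate and 100% = substrate without enzyme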
Target sequence (Q92905 whole entry, looked up, one chain of several): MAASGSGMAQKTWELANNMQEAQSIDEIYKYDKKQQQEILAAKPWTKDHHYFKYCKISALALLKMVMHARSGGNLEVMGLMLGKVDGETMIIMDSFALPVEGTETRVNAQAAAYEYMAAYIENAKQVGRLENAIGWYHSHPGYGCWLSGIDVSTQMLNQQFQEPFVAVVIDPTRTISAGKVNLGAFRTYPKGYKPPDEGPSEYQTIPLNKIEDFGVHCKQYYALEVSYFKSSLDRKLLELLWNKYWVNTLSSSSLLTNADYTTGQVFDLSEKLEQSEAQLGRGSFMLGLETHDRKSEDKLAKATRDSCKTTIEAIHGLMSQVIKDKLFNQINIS
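Test system: purified human Csn5 enzyme expressed in HEK293T cells. Amount: 0.24 nM enzyme. Reagent: SCFSkp2-Nedd8OG substrate at 10 nM final. Schedule: 90 min incubation of compound, enzyme and substrate at room temperature. Detection: fluorescence polarization. Read-out: % inhibition of substrate cleavage by Csn5.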
XiGFP reactiv: X-chromosome reactivation activator. XiGFP mouse fibroblasts, % GFP-positive cells imaging, 3 d; cells co-treated with 5-aza-dC sensitizer; scaled so ellipticine positive control = 100%. activation, % at 7.58 µM. 0.055% of 360,000 active;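 active means mean normalized replicate activation at least 10% and every replicate at or above 10%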;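 further: 0% = median of on-plate neutral control wells and 100% = ellipticine 6 µM median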
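Material: SV40-immortalized XiGFP fibroblast cells, line 68-5-11 | Buffer or medium: DMEM containing 5-aza-dC | Dosing: One concentration, pinned | Times: 3 d treatment, 15 min room-temperature fixation | Controls: Ellipticine 6 µM positive control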
TPT1 inhibitor: C. albicans TPT1 enzyme inhibition; inhibition, % at 5 µM; AID 1962; 0.81% of 300,000 active; recombinant caTPT1, FP RNA substrate dephosphorylation;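 active means inhibition above the mean of all tested compounds plus 3 SD, set per screening campaign, cut at about 24% in these data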;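 further: plate controls were DMSO alone for no effect and ferristatin control at 100 nM for full effect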
Rpn11 inh: inhibitors of human proteasome Rpn11. human 26S proteasome, Ub4-pepOG fluorescence polarization; 20S core pre-blocked with epoxomicin. inhibition, % at 20 µM. 0.59% of 360,000 active. AID 588493;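 active means inhibition at 20 µM, scaled to each plate's controls, above about 33%, limit read from the data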
Target sequence (O00487 whole entry, looked up): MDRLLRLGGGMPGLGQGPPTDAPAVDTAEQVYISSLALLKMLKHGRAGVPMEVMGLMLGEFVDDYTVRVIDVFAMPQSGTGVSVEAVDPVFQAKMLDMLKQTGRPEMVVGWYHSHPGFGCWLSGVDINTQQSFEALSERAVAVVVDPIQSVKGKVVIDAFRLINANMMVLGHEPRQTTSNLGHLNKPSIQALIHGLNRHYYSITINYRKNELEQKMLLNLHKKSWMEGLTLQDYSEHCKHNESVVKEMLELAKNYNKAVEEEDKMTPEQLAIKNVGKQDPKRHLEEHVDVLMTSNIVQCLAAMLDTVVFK
aDG glyco act: increases alpha dystroglycan glycosylation. Pro5-aDG cells, alpha-DG glycosylation AlphaScreen (IIH6); 0% Pro5, 100% B10-LARGE cell signal. activation, % at 10 µM. 0.22% of 360,000 active. AID 624168;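 active means activation of at least 8% versus controls, or a plate z-score of at least 8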;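 further: Pro5 are CHO cells carrying HIG-tagged alpha-DG that lacks glycosylation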
HNF4A DNA FP: change in binding of human HNF4 alpha to DNA; P41235; 0.3% of 360,000 active; activity change, % at 10 µM; AID 1224865; HNF4a-FITC DNA binding, fluorescence polarization, 1 h; in the data active means activity change above about 30%, passing the limit was not always enough
caTPT1 confirm: confirmation of Candida albicans TPT1 inhibitors | shares compounds with TPT1 inhibitor | recombinant caTPT1, fluorescence polarization, RNase T1 coupled | inhibition, % at 5 µM | 74% of 2,400 active | AID 2149;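 active means inhibition above the primary screen limit, the mean inhibition of all tested compounds plus 3 SD, cut at about 25% in these data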
RNase T1 counter: blocks Aspergillus oryzae RNase T1, a TPT1 counter-screen; shares compounds with TPT1 inhibitor; RNase T1 cleavage, fluorescence polarization, 1536-well; inhibition, % at 5 µM; 83% of 2,400 active;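 active means inhibition above the solvent-only control well mean plus 3 SD, limit set per screening run, cut at about 23% in these data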;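 further: plate controls were DMSO wells with enzyme for no effect and wells without RNase T1 for full effect; inhibitors block cleavage so intact labeled substrate keeps polarization high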
* hit, by the source's call. Only some compounds are listed: those with a hit (about 1.3% of all), similar ones and a draw of the others.

Screening CCOC(=O)c1c(C)nc2cc(C)ccn12 returned CSN deneddyl inh 2, TPT1 inhibitor 4, Rpn11 inh -5, aDG glyco act 0 and HNF4A DNA FP 0.
For CCCNC(=O)[C@H]1[C@H](CO)[C@H]2Cn3c(cccc3=O)[C@H]2N1C(=O)C1CCCC1 the results were XiGFP reactiv 0.
Screening CC(C)(C)C1CCc2c(sc(N)c2C(N)=O)C1 (stereo unspecified) returned CSN deneddyl inh 11, TPT1 inhibitor 25*, Rpn11 inh 16, aDG glyco act 1, HNF4A DNA FP 4, caTPT1 confirm 2 and RNase T1 counter 7.
`COc1ccc(OC)c(/C=C2\Oc3cc(OCC(=O)N4CCC(C(=O)O)CC4)ccc3C2=O)c1` gave CSN deneddyl inh 2, TPT1 inhibitor 29*, Rpn11 inh 15, aDG glyco act 0, HNF4A DNA FP 3, caTPT1 confirm 48* and RNase T1 counter 57*.
`O=C(O)CCn1cc(/C=C2\SC(=S)NC2=O)c(-c2ccccc2)n1` gave CSN deneddyl inh 10, XiGFP reactiv 0, TPT1 inhibitor 54*, Rpn11 inh 17, aDG glyco act 1, HNF4A DNA FP 4, caTPT1 confirm 1 and RNase T1 counter 7.
`O=S(=O)(Nc1cc(Cl)ccc1N1CCCCC1)c1cccs1` gave CSN deneddyl inh 8, TPT1 inhibitor 48*, Rpn11 inh 31, aDG glyco act 1, HNF4A DNA FP 13, caTPT1 confirm 28* and RNase T1 counter 35*.
`CCOC(=O)c1sc2nc(C)nc(SCC(=O)N(C)C3CCS(=O)(=O)C3)c2c1C` (stereo unspecified) gave CSN deneddyl inh 10, XiGFP reactiv 0, TPT1 inhibitor 8, Rpn11 inh 15, aDG glyco act -1 and HNF4A DNA FP 6.
For Oc1ccc(Nc2nc3ccccc3nc2Nc2ccc(O)cc2)cc1 the results were CSN deneddyl inh 29, TPT1 inhibitor 52*, Rpn11 inh 53*, aDG glyco act -1, HNF4A DNA FP 44*, caTPT1 confirm 49* and RNase T1 counter 67*.
For C[C@@H]1CCCCO[C@H](CN(C)C(=O)Nc2ccc3c(c2)OCO3)[C@H](C)CN([C@H](C)CO)C(=O)c2cc(NS(=O)(=O)c3ccccc3)ccc2O1 the results were XiGFP reactiv 0.
For COc1ccc(O)c(C(=O)c2cc(C#N)c(=O)n(-c3ccc(Cl)cc3)c2)c1 the results were CSN deneddyl inh 36*, TPT1 inhibitor 48*, aDG glyco act 0, HNF4A DNA FP 29, caTPT1 confirm 62* and RNase T1 counter 60*.
Screening CC1=NOC(=O)/C1=C/c1ccc(N(C)C)cc1 returned TPT1 inhibitor 78*, caTPT1 confirm 97* and RNase T1 counter 114*.
For C/C(=N\Nc1nc(C)cc(C)n1)c1ccc(N2CCOCC2)cc1 the results were CSN deneddyl inh 3, XiGFP reactiv 0, TPT1 inhibitor 1, Rpn11 inh 8, aDG glyco act 3 and HNF4A DNA FP 4.
Cc1ccccc1S(=O)(=O)N1C[C@@H](O)COC[C@H]2O[C@@H](CC(=O)N3CCC(Cc4ccccc4)CC3)CC[C@@H]21 was read as XiGFP reactiv 0.
`Cc1cccc(N2CCN(C(=O)c3ccc4c(c3)NC(=O)C(CSCc3cccc(F)c3)N4)CC2)c1C` (stereo unspecified) gave TPT1 inhibitor 134*, caTPT1 confirm 131* and RNase T1 counter 125*.
Oc1ccc2ccccc2c1C=Nc1ccc(N2CCOCC2)cc1 was read as TPT1 inhibitor 76*, caTPT1 confirm 67* and RNase T1 counter 86*.
`COc1ccc(N(CC(=O)N/N=C/c2ccc(-c3ccc([N+](=O)[O-])cc3)o2)S(=O)(=O)c2ccc(C)cc2)cc1Cl` gave CSN deneddyl inh 14, TPT1 inhibitor 43*, Rpn11 inh 32, aDG glyco act 2, HNF4A DNA FP 22, caTPT1 confirm 42* and RNase T1 counter 51*.
`O=C(C[C@@H]1CC[C@@H]2[C@H](COC[C@H](O)CN2C(=O)Nc2cc(Cl)cc(Cl)c2)O1)NCC1CCCCC1` gave XiGFP reactiv 0.
For Cc1ccc(OCCSCc2nc3ccccc3[nH]2)cc1 the results were CSN deneddyl inh 2, TPT1 inhibitor -1, Rpn11 inh 0, aDG glyco act 1 and HNF4A DNA FP -8.
CC[N+]1=C(C)C(C)(C)c2cc(C)ccc21 was read as CSN deneddyl inh 21, XiGFP reactiv 73*, TPT1 inhibitor 17, aDG glyco act 2 and HNF4A DNA FP 13.
`COc1ccccc1CNC(=O)C[C@@H]1C[C@@H]2c3cc(NC(=O)Nc4ccc(C(F)(F)F)cc4)ccc3O[C@@H]2[C@@H](CO)O1` gave XiGFP reactiv 0.
For O=C1C2C(C(=O)N1/N=C/c1cc([N+](=O)[O-])ccc1O)C1C=CC2C12CC2 (stereo unspecified) the results were CSN deneddyl inh -5, TPT1 inhibitor -2, Rpn11 inh -4, aDG glyco act 0 and HNF4A DNA FP 1.
Screening CC(C)NC(=O)Nc1ccc2c(c1)CC(=O)N([C@@H](C)CO)C[C@H](C)[C@H](CN(C)S(=O)(=O)c1cccs1)O2 returned XiGFP reactiv 0.
Screening CCOC(=O)C1(Cc2cccc(F)c2)CCN(Cc2nc(CC)[nH]c2C)CC1 returned CSN deneddyl inh 30, XiGFP reactiv 0, TPT1 inhibitor 87*, aDG glyco act 0, HNF4A DNA FP 75*, caTPT1 confirm 102* and RNase T1 counter 107*.
Screening COc1ccccc1NC(=O)c1ccc(N)cc1 returned CSN deneddyl inh 9, TPT1 inhibitor -5, Rpn11 inh -6, aDG glyco act 0 and HNF4A DNA FP 2.
For CCOc1cc(/C=C2/C(=O)ON=C2C)ccc1O the results were CSN deneddyl inh 3, XiGFP reactiv 0, TPT1 inhibitor 10, Rpn11 inh 3, aDG glyco act 0 and HNF4A DNA FP -1.
For CCCCCN1C=CC=C/C1=C\C=C(C#N)C#N the results were CSN deneddyl inh 1, XiGFP reactiv 0, TPT1 inhibitor 41*, Rpn11 inh 34, aDG glyco act 0, HNF4A DNA FP 11, caTPT1 confirm 44* and RNase T1 counter 58*.

High-throughput results from PubChem.
